Data taken from ChEMBL document CHEMBL1255259, “Phosphorothioate-modified oligodeoxynucleotides inhibit human cytomegalovirus replication by blocking virus entry” (Antimicrob Agents Chemother, 2008).
Calls of active or inactive are those of the source. The calls are words filed in the database; no cut-off is given here.

What was measured:
Human betaherpesvirus 5 [1] = assay: Antimicrobial activity against Human cytomegalovirus AD169 infected in compound pretreated HELF assessed as expression of immediate early 1 protein by immunoblotting; format: functional, organism-based
In short: (§1)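 HELF pretreated with ODN (1 μM) 1 h before and during infection with HCMV AD169 (MOI 1). Whole-cell extracts taken at set times p.i., run on 8% SDS-PAGE (50 μg protein/lane), immunoblotted with MAbs to IE1/IE2, UL44 (early) or UL99 (late); actin as loading control.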

Human betaherpesvirus 5 [2] = assay: Antimicrobial activity against Human cytomegalovirus AD169 infected in compound pretreated HELF assessed as expression of late protein by immunoblotting; format: functional, organism-based; in short: as §1
Human betaherpesvirus 5 [3] = assay: Antimicrobial activity against Human cytomegalovirus AD169 infected in 1 uM compound pretreated HELF assessed as inhibition of viral replication measured after 6 days post-infection; format: functional, organism-based
In short: (§2)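 HELF pretreated with ODN 1 h before infection with HCMV AD169 (MOI 1); ODN kept in medium after 2 h adsorption at 37°C. At 6 days p.i., cells plus supernatants sonicated and titrated by plaque assay on HELF; plaques counted microscopically, expressed as PFU/ml (log10) or % of control. IC50/IC90 by linear regression; duplicate wells, three independent experiments, means ± SD.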

Human betaherpesvirus 5 [4] = assay: Antimicrobial activity against Human cytomegalovirus isolate 1814 infected in compound pretreated HELF assessed as inhibition of viral replication; format: functional, organism-based; conditions: Human betaherpesvirus 5, isolate 1814, HELF
In short: (§3)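 HELF pretreated 1 h with ODN, infected with clinical HCMV isolate (VR1814 or AL1, HUVEC-propagated) at MOI 1; ODN kept after 2 h adsorption. At 6 days p.i., yield titrated on HELF; IC50 from concentration–plaque reduction plot.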

[5] = Cytotoxicity against HELF assessed as cell viability after 6 days by MTT assay; format: cell-based; conditions: human, HELF cells
In short: (§4)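 HELF exposed to rising ODN concentrations (up to 10 μM) for 6 days; viable cells measured by MTT. CC50 taken as concentration that cuts viability to 50%.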

Human betaherpesvirus 5 [6] = assay: Antimicrobial activity against Human cytomegalovirus isolate 1814 infected in compound pretreated HUVEC assessed as inhibition of viral replication; format: functional, organism-based; conditions: Human betaherpesvirus 5, isolate 1814, HUVEC
In short: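 HUVEC (passages 2–6, EGM-2 with 2% FBS) pretreated 1 h with ODN and infected with HCMV VR1814 at MOI 1; ODN maintained after 2 h adsorption. Yield at 6 days p.i. titrated on HELF; IC50 from concentration-dependent plaque reduction.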

Human betaherpesvirus 5 [7] = assay: Antimicrobial activity against Human cytomegalovirus AD169 infected in HELF assessed as inhibition of viral replication at 0.1 uM measured after 6 days post-infection; format: functional, organism-based
unidentified adenovirus = assay: Antimicrobial activity against unidentified adenovirus infected in compound pretreated HELF assessed as inhibition of viral replication; format: functional, organism-based
In short: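 HELF pretreated 1 h with ODN (0.1 or 1 μM), infected with an adenovirus clinical isolate (MOI 1); ODN kept after 2 h adsorption. Harvest at 4 days p.i., sonication, plaque titration on HELF. Means ± SD, three experiments.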

Human alphaherpesvirus 1 [8] = assay: Antimicrobial activity against Human herpesvirus 1 infected in compound pretreated HELF assessed as inhibition of viral replication at 1 uM; format: functional, organism-based
In short: (§5)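 HELF pretreated with ODN (0.1 or 1 μM) 1 h before infection with a clinical HSV-1 isolate at MOI 0.1; ODN kept in medium after 2 h adsorption. Harvest at 48 h p.i., sonication, plaque titration on Vero cells. Means ± SD of three independent experiments.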

[9] = Antimicrobial activity against Murine cytomegalovirus (strain Smith) infected in compound pretreated mouse NIH 3T3 cells assessed as inhibition of viral replication; format: functional, cell-based; conditions: Murid betaherpesvirus 1, NIH3T3
In short: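 NIH 3T3 pretreated 1 h with ODN, infected with MCMV Smith (MOI 1); ODN kept after 2 h adsorption at 37°C. Harvest at 6 days p.i., sonication, plaque assay on NIH 3T3; IC50 from plaque reduction. Means ± SD, three experiments.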

Human betaherpesvirus 5 [10] = assay: Antimicrobial activity against 0.1 uM compound pretreated Human cytomegalovirus AD169 infected in HELF assessed as reduction in viral titer at 4 degC; format: functional, organism-based
In short: (§6)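 HCMV AD169 (10^4 PFU) incubated with ODN at 0.1 μM at 4 or 37°C for various times; samples then diluted to bring ODN below an antivirally active level; residual infectivity titrated by plaque assay on HELF. Means ± SD of three independent experiments.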

Human betaherpesvirus 5 [11] = assay: Antimicrobial activity against Human cytomegalovirus AD169 infected in compound pretreated HELF assessed as inhibition of viral replication measured after 6 days post-infection; format: functional, organism-based; conditions: Human betaherpesvirus 5, AD169, HELF; in short: as §2
Human betaherpesvirus 5 [12] = assay: Antimicrobial activity against 0.1 uM compound pretreated Human cytomegalovirus AD169 infected in HELF assessed as reduction in viral titer 37 degC; format: functional, organism-based; in short: as §6
Human betaherpesvirus 5 [13] = assay: Antimicrobial activity against Human cytomegalovirus AD169 infected in compound pretreated HELF measured as immediate early 2 mRNA level by RT-PCR; format: functional, organism-based
Human betaherpesvirus 5 [14] = assay: Antimicrobial activity against Human cytomegalovirus AD169 infected in 0.1 uM compound pretreated HELF assessed as viral DNA accumulation measured after 4 hrs post-infection by RT-PCR; format: functional, organism-based
In short: (§7)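 HELF treated with ODN (0.1 μM), then infected with HCMV AD169 (MOI 5). Total genomic DNA collected at 4 and 48 h p.i.; 15 ng analysed by TaqMan real-time PCR for IE1 (50 cycles, 95°C 15 s / 62°C 1 min). Copies normalized to 18S rRNA gene against plasmid standard curve. Means ± SD, three experiments.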

Human betaherpesvirus 5 [15] = assay: Antimicrobial activity against Human cytomegalovirus TB40 expressing EGPF tagged UL32 infected in HELF assessed as inhibition of inhibition of viral adsorption at 0.1 uM after 2 hrs by fluorescence microscopy; format: functional, organism-based
In short: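 Prechilled HELF on coverslips exposed to ODN (0.1 μM) or heparin (30 μg/ml) 1 h at 4°C, then infected with HCMV TB40 UL32-EGFP (MOI 20) 2 h at 4°C to permit attachment only. Washed in ice-cold PBS, fixed in 4% formaldehyde, propidium iodide counterstain; green virions imaged by confocal fluorescence microscopy. Done twice.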

Human betaherpesvirus 5 [16] = assay: Antimicrobial activity against Human cytomegalovirus AD169 infected in compound pretreated HELF measured as immediate early 1 mRNA level by RT-PCR; format: functional, organism-based
Human betaherpesvirus 5 [17] = assay: Antimicrobial activity against Human cytomegalovirus AD169 infected in 0.1 uM compound pretreated HELF assessed as viral DNA accumulation measured after 48 hrs post-infection by RT-PCR; format: functional, organism-based; in short: as §7
Human betaherpesvirus 5 [18] = assay: Antimicrobial activity against Human cytomegalovirus AD169 infected in compound pretreated HELF assessed as expression of immediate early 2 protein by immunoblotting; format: functional, organism-based; in short: as §1
Human alphaherpesvirus 1 [19] = assay: Antimicrobial activity against Human herpesvirus 1 infected in compound pretreated HELF assessed as inhibition of viral replication at 0.1 uM; format: functional, organism-based; in short: as §5
[20] = test system: Vesicular stomatitis Indiana virus; assay: Antimicrobial activity against Vesicular stomatitis Indiana virus infected in compound pretreated HELF assessed as inhibition of viral replication; format: functional, organism-based
In short: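 HELFs exposed to ODN (0.1 or 1 μM) for 1 h, then infected with VSV serotype Indiana at MOI 1 (2 h adsorption, 37°C). ODN kept in the medium until 48 h p.i. Cells and supernatants were pooled, sonicated and titrated by plaque assay on HELFs. Data are means ± standard deviations of three independent experiments, duplicate wells.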

Human betaherpesvirus 5 [21] = assay: Antimicrobial activity against Human cytomegalovirus AD169 infected in compound pretreated HELF assessed as expression of early protein by immunoblotting; format: functional, organism-based; in short: as §1
Human betaherpesvirus 5 [22] = assay: Antimicrobial activity against Human cytomegalovirus AD169 infected in HELF assessed as inhibition of viral replication at 1 uM measured after 6 days post-infection; format: functional, organism-based
[23] = Cytotoxicity against HELF assessed as cell viability by MTT assay after 6 days at <=10 uM; format: cell-based; conditions: human, 144 h; in short: as §4
Human betaherpesvirus 5 [24] = assay: Antimicrobial activity against Human cytomegalovirus AD169 infected in 0.1 uM compound pretreated HELF assessed as inhibition of viral replication measured after 6 days post-infection; format: functional, organism-based; in short: as §2
Human betaherpesvirus 5 [25] = assay: Antimicrobial activity against Human cytomegalovirus isolate AL1 infected in compound pretreated HELF assessed as inhibition of viral replication; format: functional, organism-based; conditions: Human betaherpesvirus 5, isolate AL1, HELF; in short: as §3
Human betaherpesvirus 5 [26] = assay: Antimicrobial activity against Human herpesvirus 5 strain AD169 infected in HELF assessed as pp65 nuclear localization at 0.1 uM after 2 hrs […]; format: functional, organism-based

Cc1cn([C@H]2C[C@H](OP(O)(O)=S)[C@@H](COP(O)(=S)O[C@H]3C[C@H](n4cc(C)c(=O)[nH]c4=O)O[C@@H]3COP(O)(=S)O[C@H]3[C@@H](O)[C@H](n4cnc5c(=O)[nH]c(N)nc54)O[C@@H]3COP(O)(=S)O[C@H]3[C@@H](O)[C@H](n4ccc(N)nc4=O)O[C@@H]3COP(O)(=S)O[C@H]3C[C@H](n4cc(C)c(=O)[nH]c4=O)O[C@@H]3COP(O)(=S)O[C@H]3[C@@H](O)[C@H](n4cnc5c(=O)[nH]c(N)nc54)O[C@@H]3COP(O)(=S)O[C@H]3C[C@H](n4cc(C)c(=O)[nH]c4=O)O[C@@H]3COP(O)(=S)O[C@H]3C[C@H](n4cc(C)c(=O)[nH]c4=O)O[C@@H]3COP(O)(=S)O[C@H]3C[C@H](n4cc(C)c(=O)[nH]c4=O)O[C@@H]3COP(O)(=S)O[C@H]3C[C@H](n4cc(C)c(=O)[nH]c4=O)O[C@@H]3COP(O)(=S)O[C@H]3[C@@H](O)[C@H](n4cnc5c(=O)[nH]c(N)nc54)O[C@@H]3COP(O)(=S)O[C@H]3[C@@H](O)[C@H](n4ccc(N)nc4=O)O[C@@H]3COP(O)(=S)O[C@H]3C[C@H](n4cc(C)c(=O)[nH]c4=O)O[C@@H]3COP(O)(=S)O[C@H]3[C@@H](O)[C@H](n4cnc5c(=O)[nH]c(N)nc54)O[C@@H]3COP(O)(=S)O[C@H]3C[C@H](n4cc(C)c(=O)[nH]c4=O)O[C@@H]3COP(O)(=S)O[C@H]3C[C@H](n4cc(C)c(=O)[nH]c4=O)O[C@@H]3COP(O)(=S)O[C@H]3C[C@H](n4cc(C)c(=O)[nH]c4=O)O[C@@H]3COP(O)(=S)O[C@H]3C[C@H](n4cc(C)c(=O)[nH]c4=O)O[C@@H]3COP(O)(=S)O[C@H]3[C@@H](O)[C@H](n4cnc5c(=O)[nH]c(N)nc54)O[C@@H]3COP(O)(=S)O[C@H]3[C@@H](O)[C@H](n4ccc(N)nc4=O)O[C@@H]3COP(O)(=S)O[C@H]3C[C@H](n4cc(C)c(=O)[nH]c4=O)O[C@@H]3COP(O)(=S)O[C@H]3[C@@H](O)[C@H](n4cnc5c(=O)[nH]c(N)nc54)O[C@@H]3COP(O)(=S)O[C@H]3[C@@H](O)[C@H](n4ccc(N)nc4=O)O[C@@H]3COP(O)(=S)O[C@H]3C[C@H](n4cc(C)c(=O)[nH]c4=O)O[C@@H]3CO)O2)c(=O)[nH]c1=O (stereo partly drawn)
inhibition (Human betaherpesvirus 5 [1]): Active | inhibition (Human betaherpesvirus 5 [2]): Active | inhibition (Human betaherpesvirus 5 [3]): Active | IC50 (Human betaherpesvirus 5 [4]): 38 nM | CC50 at 144 h [5]: > 10000 nM | IC50 (Human betaherpesvirus 5 [6]): 25 nM | inhibition (Human betaherpesvirus 5 [7]): inactive | inhibition (unidentified adenovirus): inactive | inhibition (Human alphaherpesvirus 1 [8]): inactive | IC50 [9]: 50 nM | inhibition (Human betaherpesvirus 5 [10]): inactive | IC50 (Human betaherpesvirus 5 [11]): 20 nM | IC90 (Human betaherpesvirus 5 [11]): 65 nM | inhibition (Human betaherpesvirus 5 [12]): inactive | inhibition (Human betaherpesvirus 5 [13]): Active | inhibition (Human betaherpesvirus 5 [14]): Active | inhibition (Human betaherpesvirus 5 [15]): inactive | inhibition (Human betaherpesvirus 5 [16]): Active | inhibition (Human betaherpesvirus 5 [17]): Active | inhibition (Human betaherpesvirus 5 [18]): Active | inhibition (Human alphaherpesvirus 1 [19]): inactive | inhibition [20]: inactive | inhibition (Human betaherpesvirus 5 [21]): Active | inhibition (Human betaherpesvirus 5 [22]): inactive | Activity [23]: Non-toxic | inhibition (Human betaherpesvirus 5 [24]): Active | IC50 (Human betaherpesvirus 5 [25]): 44 nM | inhibition (Human betaherpesvirus 5 [26]): Active
